Measurements published in ChEMBL document CHEMBL4017511, “Discovery of Fragment-Derived Small Molecules for in Vivo Inhibition of Ketohexokinase (KHK)” (J Med Chem, 2017).
≈ marks a conversion by molar mass, not a printed value. Calls of active or inactive are those of the source. The rule behind the calls is not given here.

Key:
Ketohexokinase [1] = molecular target: T1, Ketohexokinase (Homo sapiens, UniProt P50053); assay: Inhibition of recombinant human N-terminal His-tagged KHK expressed in Escherichia coli BL21(DE3) using fructose as substrate incubated for 30 mins followed by ATP addition measured for 30 mins by pyruvate kinase-lactate dehydrogenase coupled enzyme assay; conditions: read-out: IC50
T1 sequence (P50053 whole entry): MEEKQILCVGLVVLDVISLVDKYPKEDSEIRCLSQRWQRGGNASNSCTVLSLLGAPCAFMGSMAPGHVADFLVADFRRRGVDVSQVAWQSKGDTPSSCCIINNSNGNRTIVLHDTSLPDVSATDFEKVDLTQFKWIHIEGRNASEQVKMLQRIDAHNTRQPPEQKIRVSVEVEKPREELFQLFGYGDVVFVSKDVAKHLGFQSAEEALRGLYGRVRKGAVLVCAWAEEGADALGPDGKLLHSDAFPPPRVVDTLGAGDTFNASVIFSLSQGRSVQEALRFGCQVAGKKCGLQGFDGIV
How it was run: (§1)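 Thrombin-cleaved (His-tag removed) human or rat KHK at 10 nM, preincubated 30 min at room temperature with compound (11-point series, 2.5% DMSO). Started with 0.2 mM ATP; NADH A340 read kinetically for 30 min. IC50 from nonlinear fit of percent inhibition; mean of replicates.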

Ketohexokinase [2] = molecular target: T1, Ketohexokinase; assay: Binding affinity to full length recombinant human biotin-labeled KHK by SPR assay
How it was run: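 Full-length biotinylated KHK captured on a streptavidin sensor (7000-8000 RU). Run buffer was 50 mM HEPES pH 7.4, 150 mM NaCl, 0.01% P20, 500 µM TCEP, 3% DMSO at 25 °C. Eleven 2-fold concentrations from 300 µM top, stop-flow with 60 s association and ≥120 s dissociation. Data double-referenced and DMSO-corrected; KD by steady-state affinity fit, n=1.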

[3] = molecular target: T2, Ketohexokinase (Homo sapiens) (UniProt P50053); assay: Inhibition of recombinant full length human His-tagged KHK expressed in Escherichia coli BL21(DE3) using at 240 uM by 1D NMR-STD spectroscopic method
T2 sequence (whole entry): T1 sequence (P50053 whole entry)
How it was run: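 Full-length His-tagged human KHK (tag retained) at 5 μM in 50 mM Tris-d, 100 mM NaCl, 2 mM TCEP-d, 5% glycerol-d, pH 7.5, 298 K. AMP-PMP at 240 μM served as positive control. Saturation-transfer difference NMR used 512 scans and 3 s Gaussian on/off-resonance saturation. Binding was called from positive difference signals, with ligands assigned against each fragment's 1D 1H reference spectrum.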

Ketohexokinase [4] = molecular target: T3, Ketohexokinase (Rattus norvegicus, UniProt Q02974); assay: Inhibition of recombinant rat N-terminal His-tagged KHK expressed in Escherichia coli BL21(DE3) using fructose as substrate incubated for 30 mins followed by ATP addition measured for 30 mins by pyruvate kinase-lactate dehydrogenase coupled enzyme assay; conditions: read-out: IC50; how it was run: as §1
T3 sequence (Q02974 whole entry): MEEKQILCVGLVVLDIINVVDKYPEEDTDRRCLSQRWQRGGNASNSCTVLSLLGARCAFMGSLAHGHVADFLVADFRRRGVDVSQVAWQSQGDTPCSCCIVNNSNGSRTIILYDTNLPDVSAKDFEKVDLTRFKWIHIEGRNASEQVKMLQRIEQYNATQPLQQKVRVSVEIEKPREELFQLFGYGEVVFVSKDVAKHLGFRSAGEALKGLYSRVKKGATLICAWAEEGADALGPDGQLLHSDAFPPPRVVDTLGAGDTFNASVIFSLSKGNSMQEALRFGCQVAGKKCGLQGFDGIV

[5] = Thermodynamic solubility of compound at pH 7.4; type: physicochemical; conditions: buffer, read-out: Therm_solubility
How it was run: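 Thermodynamic solubility determined at pH 7.4.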

[6] = Fraction unbound in human plasma at 10 uM measured at 2 to 24 hrs by equilibrium dialysis method; type: ADME, cell-free
[7] = Apparent clearance in human liver microsomes; type: ADME, microsome; conditions: read-out: CLH(app)
[8] = Apparent permeability in RRCK cells by LC-MS/MS analysis; type: ADME, cell-based, Canis lupus familiaris, MDCKII-LE; conditions: dog, MDCK
[9] = Octanol/water partition coefficient, log D of the compound at pH 7.4 by shake-flask method; type: physicochemical
How it was run: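 LogD measured by shake-flask octanol:water partition at pH 7.4.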

Rattus norvegicus = assay: Unbound Cmax in rat at 300 mg/kg, po; type: ADME, organism-based; conditions: in vivo
How it was run: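 Rats given 300 mg/kg orally in 0.25% HPC-SL/0.05% DOSS vehicle. Free plasma concentrations determined; mean ± SD, n = 3 per data point.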

| Structure (SMILES) | IC50 (Ketohexokinase [1]) [µM] | Kd (Ketohexokinase [2]) [µM] | inhibition [3] | IC50 (Ketohexokinase [4]) [µM] | solubility thermodynamic [5] [µM] | fraction unbound at 10 µM [6] | microsomal CLint [7] [µL/min/mg] | Papp [8] [×10⁻⁶ cm/s] | logD [9] | fCmax (Rattus norvegicus) [µM] |
| --- | --- | --- | --- | --- | --- | --- | --- | --- | --- | --- |
| Oc1nc2ccccc2nc1C(F)(F)F | 100 | 44 | Active | – | – | – | – | – | – | – |
| Cc1cc(C)c(C#N)c(N2CCOCC2)n1 | 319 | 62 | Active | – | – | – | – | – | – | – |
| C[C@]1(O)CCN(c2nc(N3CCN(CCO)CC3)cc(C(F)(F)F)c2C#N)C1 | 1.03 | – | – | – | – | – | 14 | – | 2.2 | – |

Continued, values first:

| IC50 (Ketohexokinase [1]) [µM] | Kd (Ketohexokinase [2]) [µM] | inhibition [3] | IC50 (Ketohexokinase [4]) [µM] | solubility thermodynamic [5] [µM] | fraction unbound at 10 µM [6] | microsomal CLint [7] [µL/min/mg] | Papp [8] [×10⁻⁶ cm/s] | logD [9] | fCmax (Rattus norvegicus) [µM] | Structure (SMILES) |
| --- | --- | --- | --- | --- | --- | --- | --- | --- | --- | --- |
| > 500 | 103 | Active | – | – | – | – | – | – | – | N#Cc1cc(F)c(N)nc1Cl |
| 0.67 | – | – | 0.64 | 147 (≈ 45.6 µg/mL) | 0.032 | < 8 | 14 | 2.2 | 1.3 | C[C@]1(O)CCN(c2c(C#N)c(C(F)(F)F)nc3cc[nH]c23)C1 |
